# Variants at the floor of the assay were thinned out.
# B1: tRNA (parent)
# chain: GUUCCGUUGGCGUAAUGGUAACGCGUCUCCCUCCUAAGGAGAAGACUGCGGGUUCGAGUCCCGUACGGAACG
# Variants of: B1
# Experiment: yeast fitness relative to wild type (ratio to wild type); higher = fitter; tRNA-Arg(CCU), competitive growth, 37 C, YPD
# Outline: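 For this measurement, the tRNA-Arg(CCU) gene was varied by chemical synthesis at a 3% per-site mutation rate across 69 sites, and each variant was placed at the native genomic locus in Saccharomyces cerevisiae. The pooled strains went through a 24-hour competition in YPD at 37°C in six parallel replicates, with amplicons from start and end populations read by 100-nucleotide paired-end sequencing. Darwinian fitness relative to wild type followed from the change in each genotype's frequency. Genotypes needed ≥ 100 starting reads, and estimates < 0.5 were set to 0.5.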
row,Variant,yeast fitness
1,U7G C33G,0.654
2,U7C C11U G39C A45U C61U,≤ 0.5
3,U7G G9A A20U C31G C34U G67U,≤ 0.5
4,U7C G10A C30G A37C,0.554
5,U7C G51A C62G A65G,≤ 0.5
6,U7G C27A A36C A42U U64G,0.528
7,U7C G25A U28A G48C A70C,≤ 0.5
8,U7C C49A G67U,0.59
9,U7C U28A A37G C46U U47C,≤ 0.5
10,U7C G10C A43C,0.549
11,U7G C46U C60A G67A,≤ 0.5
12,U7C C34U,0.699
13,U7C U19C U26C C34U G52A U59A G63C,≤ 0.5
14,U7G A20G C60U C61G,≤ 0.5
15,U7G G9A C31G A36G,0.576
16,U7C C46U C61A G63U G67A,≤ 0.5
17,U7C G48C G67C,≤ 0.5
18,U7G G9A C31G C33U A36G,≤ 0.5
19,U8A A20C C31A A57C C66A A69U,≤ 0.5
20,U7C G41A A42C G50C C62U,≤ 0.5
21,U7G A40C G67C,≤ 0.5

row,Variant,yeast fitness
1,U7G G56A,1.06
2,U7G A14U C30A,≤ 0.5
3,U7G G12C G23C C29G,0.739
4,U7C U32G C33G U59C,≤ 0.5
5,U7G G23C A45U G51C,≤ 0.5
6,U7G C11G C34U G41A A65C C66U,≤ 0.5
7,U7G G23C U54A A57C A70U,≤ 0.5
8,U7C U28A C31U C55G C66U,≤ 0.5
9,U7G C33G G48C U64C,0.531
10,U7G C27U C33U C66U,≤ 0.5
11,U7C C30A C60A,≤ 0.5
12,U7G U8G A15C,0.543
13,U7G C27A,0.744
14,U7G C46U,0.987
15,U7G C29A A69G,≤ 0.5
16,U7C C31G C34U C55U G58A C61U,0.666
17,U7G C34G A36C C62G G68C,≤ 0.5
18,U7C U53A G56C G63A,≤ 0.5
19,U7C G18A C22G C62U A70G,≤ 0.5
20,U7G C11G C33G G56C C62G,≤ 0.5
21,U7G A21U C29A C55A,0.604

row,Variant,yeast fitness
1,U7G A37G,0.633
2,U7G A37U,0.72
3,U7G A37C,0.757
4,U7C U47C U54C C55G,≤ 0.5
5,U7C C60A,0.674
6,U7C C60U,0.785
7,U7C C60G,0.583
8,U7C C33U C49U U53C,0.539
9,U7G A21U C30U A40C,≤ 0.5
10,U7C U16G U28A C49G A57C G67U,≤ 0.5
11,U7C G68C A69U,0.612
12,U8A A15U C29U,≤ 0.5
13,U7C C27A U64G,≤ 0.5
14,U7C C11G C24U G48A G63A,≤ 0.5
15,U7C G25A C55A,≤ 0.5
16,U7C G23C G52A,0.591
17,U7C G25C C30G C33U A45G U47G G50C G63A,≤ 0.5
18,U8A A15C A21G C27U C46U A70G,≤ 0.5
19,U7C C31U G52A,≤ 0.5
20,U7C C29G A45C C62G A65C,≤ 0.5
21,U7G A65G,1.03

row,Variant,yeast fitness
1,U8A A15C A21G C27U C46U,≤ 0.5
2,U8A A14G C24G A65C,≤ 0.5
3,U7C G58C C66A,0.584
4,U7G U54C,0.905
5,U7G G12A,0.816
6,U7G C27G A40U G68C,≤ 0.5
7,U7C G25C A42G,0.567
8,U7C U64C,0.88
9,U7G A43G C46G G63A,≤ 0.5
10,U7G G12A U13A,0.565
11,U7C G41A A42C G50C A65U,≤ 0.5
12,U7C G41A A42C G50C A65C,≤ 0.5
13,U7C U19G G51A U59A C66A,≤ 0.5
14,U7G U64A,0.971
15,U7C C24G A65C,≤ 0.5
16,U7G A14C A20G C22U C49G G56C A70G,≤ 0.5
17,U7C C11U U19G C29U U32C C34G G52C A70G,≤ 0.5
18,U7C C30U C66G,≤ 0.5
19,U7G G12A G25A C33G G58A G67A,≤ 0.5
20,U7C U35C A37C,0.732

# — the RNAGym collection of RNA variant scans (doi:10.1126/science.aae0568)
